Results taken from ChEMBL document CHEMBL1124533, “Inhibition of human leukocyte elastase by derivatives of N-hydroxysuccinimide. A structure-activity-relationship study” (J Med Chem, 1989).
Calls of active or inactive are those of the source. The rule behind the calls is not given here.

Tests used:
[1] = target: T1, Neutrophil elastase (Homo sapiens) (UniProt P08246); assay: Catalytic rate constant (Kobs/[I]) against human leukocyte elastase was determined
T1 sequence (whole entry): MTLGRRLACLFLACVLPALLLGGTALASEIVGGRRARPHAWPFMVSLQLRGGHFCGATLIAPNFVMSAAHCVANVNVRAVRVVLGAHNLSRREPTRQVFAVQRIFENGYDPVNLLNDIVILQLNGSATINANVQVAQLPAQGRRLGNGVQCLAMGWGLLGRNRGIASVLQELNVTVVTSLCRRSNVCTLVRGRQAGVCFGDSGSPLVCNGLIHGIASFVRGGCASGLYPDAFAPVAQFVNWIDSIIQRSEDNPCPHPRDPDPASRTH
Procedure, shortened: (§1)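 Human leukocyte elastase (10 μL of 2.23 × 10⁻⁵ M stock in 0.05 M sodium acetate, pH 5.5) preincubated with inhibitor (20 μL of 2.23 × 10⁻² M DMSO stock) in HEPES pH 7.2, 1 mL total, thermostated. Aliquots withdrawn over time into MeOSuc-Ala-Ala-Pro-Val-pNA; A410 read for 2 min after 30 s. kobs from ln(vt/v0) vs t, divided by [I]; mean of two determinations.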

[2] = target: T1, Neutrophil elastase (Homo sapiens); assay: Catalytic rate constant (Kobs/[I]) against human leukocyte elastase was determined; Inactive; procedure, shortened: as §1

Row | Structure (SMILES) | K obs / 1 [1] [M⁻¹ s⁻¹] | K obs / 1 [2]
1 | CC(C)C1CC(=O)N(OS(C)(=O)=O)C1=O (stereo unspecified) | 3820 | –
2 | CCCCCCCCS(=O)(=O)ON1C(=O)CC(Cc2ccccc2)C1=O (stereo unspecified) | 1270 | –
3 | CS(=O)(=O)ON1C(=O)CC(Cc2ccccc2C(F)(F)F)C1=O (stereo unspecified) | 189 | –
4 | O=C1CC(Cc2ccccc2)C(=O)N1OS(=O)(=O)/C=C/c1ccccc1 (stereo unspecified) | 9430 | –
5 | CC(C)C1CC(=O)N(OS(=O)(=O)/C=C/c2ccccc2)C1=O (stereo unspecified) | > 100000 | –
6 | CC(C)S(=O)(=O)ON1C(=O)CC(Cc2ccccc2)C1=O (stereo unspecified) | 1100 | –
7 | O=C1CC(Cc2ccccc2)C(=O)N1OS(=O)(=O)c1ccccc1 (stereo unspecified) | 1170 | –
8 | CC(C)CCC1CC(=O)N(OS(C)(=O)=O)C1=O (stereo unspecified) | 361 | –
9 | CC(C)CCC1CC(=O)N(OS(=O)(=O)/C=C/c2ccccc2)C1=O (stereo unspecified) | 2250 | –
10 | O=C1CC(Cc2ccccc2)C(=O)N1OS(=O)(=O)c1ccc(F)cc1 (stereo unspecified) | 1110 | –
11 | O=C1CC(Cc2ccccc2C(F)(F)F)C(=O)N1OS(=O)(=O)/C=C/c1ccccc1 (stereo unspecified) | 1860 | –
12 | CS(=O)(=O)ON1C(=O)CC(Cc2ccc(C(F)(F)F)cc2)C1=O (stereo unspecified) | 84 | –
13 | O=C1CCC(=O)N1OS(=O)(=O)/C=C/c1ccccc1 | – | inactive
14 | Cc1ccc(S(=O)(=O)ON2C(=O)CC(Cc3ccccc3)C2=O)cc1 (stereo unspecified) | 1610 | –
15 | CS(=O)(=O)ON1C(=O)CC(Cc2cccc(C(F)(F)F)c2)C1=O (stereo unspecified) | 217 | –
16 | CS(=O)(=O)ON1C(=O)CC(Cc2ccccc2)C1=O (stereo unspecified) | 1050 | –
17 | O=C1CC(Cc2ccccc2)C(=O)N1OS(=O)(=O)c1ccc(Br)cc1 (stereo unspecified) | 1650 | –

Continued, values first:

Row | K obs / 1 [1] [M⁻¹ s⁻¹] | K obs / 1 [2] | Structure (SMILES)
18 | 1580 | – | O=C1CC(Cc2ccccc2)C(=O)N1OS(=O)(=O)c1ccc2ccccc2c1 (stereo unspecified)
19 | 373 | – | CS(=O)(=O)ON1C(=O)CC(Cc2cccc(F)c2)C1=O (stereo unspecified)
20 | 49300 | – | CC(C)CC1CC(=O)N(OS(C)(=O)=O)C1=O (stereo unspecified)
21 | 770 | – | O=C1CC(Cc2ccccc2)C(=O)N1OS(=O)(=O)Cc1ccccc1 (stereo unspecified)
22 | 323 | – | CN(C)S(=O)(=O)ON1C(=O)CC(Cc2ccccc2)C1=O (stereo unspecified)
23 | 620 | – | O=C1CC(Cc2ccccc2)C(=O)N1OS(=O)(=O)c1cccc2ccccc12 (stereo unspecified)
24 | 1680 | – | CCCCS(=O)(=O)ON1C(=O)CC(Cc2ccccc2)C1=O (stereo unspecified)
25 | 316 | – | O=C1CC(Cc2ccccc2)C(=O)N1OS(=O)(=O)c1cccc(C(F)(F)F)c1 (stereo unspecified)
26 | > 100000 | – | CC(C)CC1CC(=O)N(OS(=O)(=O)/C=C/c2ccccc2)C1=O (stereo unspecified)
